Here are results for 31 compounds from ChEMBL document CHEMBL1136954, “Toward the back-up of boceprevir (SCH 503034): discovery of new extended P4-capped ketoamide inhibitors of hepatitis C virus NS3 serine protease with improved potency and pharmacokinetic profiles” (J Med Chem, 2009).

A short description of data set [1]: Inhibition of HCV NS4A-tethered single chain NS3 serine protease by spectrophotometric assay. Set-up: species or system Hepacivirus hominis. In outline: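 Continuous assay with NS4A-tethered single-chain NS3 serine protease; potency given as Ki*.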
A short description of data set [2]: Cytotoxicity against human hepatocytes assessed as effect on GAPDH RNA level […]. It counts as cell-based, Hepatocyte. In outline: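 Counter-screen for cellular toxicity measuring GAPDH; CC50 reported.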
Data set [3] deals with Hepatitis C virus. Description: Antiviral activity against Hepatitis C virus genotype 1 infected in human hepatocytes by replicon assay. It counts as functional, Hepacivirus hominis. The following applies: genotype 1, Hepatocyte. In outline: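 HCV genotype 1 replicon cell assay; EC90 reported, within 3-fold at 95% confidence for a single assay and within 2-fold for multiple assays.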

For `CC(C)[C@@H](Cc1ccccc1)NC(=O)N[C@H](C(=O)N1C[C@H]2[C@@H]([C@H]1C(=O)NC(CC1CC1)C(=O)C(N)=O)C2(C)C)C(C)(C)C` (mixture of isomers), in data set [1], the affinity corresponds to a Ki of 59 nM. For the same compound, the CC50 in data set [2] is above 5000 nM.
As for `C=CCNC(=O)C(=O)C(CC1CC1)NC(=O)[C@@H]1[C@@H]2[C@H](CN1C(=O)[C@@H](NC(=O)N[C@H](C(=O)C1CC1)C1CCCCC1)C(C)(C)C)C2(C)C` (mixture of isomers), the inhibitory constant (Ki) in data set [1] stood at 27 nM. Besides, the 90% effect concentration (EC90) in data set [3] is 450 nM. Moreover, the CC50 in data set [2] is above 5000 nM.
As for `C[C@@H](OC(=O)C1(NC(=O)N[C@H](C(=O)N2C[C@H]3[C@@H]([C@H]2C(=O)NC(CC2CC2)C(=O)C(N)=O)C3(C)C)C(C)(C)C)CCCCC1)c1ccccc1` (mixture of isomers), the Ki in data set [1] worked out at 80 nM. In data set [3], this compound displayed a concentration for an effect of 90% (EC90) of 600 nM. Further, the CC50 in data set [2] was above 5000 nM.
The corresponding values for `CC(C)[C@H](NC(=O)N[C@H](C(=O)N1C[C@H]2[C@@H]([C@H]1C(=O)NC(CC1CC1)C(=O)C(N)=O)C2(C)C)C(C)(C)C)C(=O)C(C)(C)C` (mixture of isomers) are 12 nM, 200 nM and above 5000 nM.
Regarding `CC(C)(C)[C@H](NC(=O)NC1(C(=O)OCc2ccccc2)CC1)C(=O)N1C[C@H]2[C@@H]([C@H]1C(=O)NC(CC1CC1)C(=O)C(N)=O)C2(C)C` (mixture of isomers), the affinity in data set [1], expressed as Ki, was 170 nM. The compound also returned a 90% effect concentration (EC90) in data set [3] of 1000 nM. The CC50 in data set [2] was above 5000 nM.
The corresponding values for `CC(C)[C@H](NC(=O)N[C@H](C(=O)N1C[C@H]2[C@@H]([C@H]1C(=O)NC(CC1CC1)C(=O)C(N)=O)C2(C)C)C(C)(C)C)C(=O)NS(=O)(=O)c1ccccc1` (mixture of isomers) are 6 nM, 5000 nM and above 5000 nM.
For `CO[C@H](c1ccccc1)[C@@H](NC(=O)N[C@H](C(=O)N1C[C@H]2[C@@H]([C@H]1C(=O)NC(CC1CC1)C(=O)C(N)=O)C2(C)C)C(C)(C)C)C(C)C` (mixture of isomers), the inhibition constant (Ki) in data set [1] came out at 60 nM. Further, the half-maximal cytotoxic concentration (CC50) in data set [2] is above 5000 nM.
`CC(C)(C)[C@H](NC(=O)NC1(C(=O)OCC2CC2)CCCCC1)C(=O)N1C[C@H]2[C@@H]([C@H]1C(=O)NC(CC1CC1)C(=O)C(N)=O)C2(C)C` (mixture of isomers): in data set [1], affinity was put at a Ki of 39 nM. Also, in data set [3], the 90% effect level (EC90) was put at 60 nM. In addition, the CC50 in data set [2] is above 5000 nM.
`CC(C)(C)[C@H](NC(=O)NC1(C(=O)OCc2ccoc2)CCCCC1)C(=O)N1C[C@H]2[C@@H]([C@H]1C(=O)NC(CC1CC1)C(=O)C(N)=O)C2(C)C` (mixture of isomers) had an inhibition constant Ki in data set [1] of 39 nM. Besides, it took 20 nM to reach the 90% level in data set [3] (EC90). In data set [2], the CC50 was above 5000 nM.
In data set [1], `CC(C)(C)[C@H](NC(=O)N[C@H](C(=O)OCc1ccccc1)C1CCCC1)C(=O)N1C[C@H]2[C@@H]([C@H]1C(=O)NC(CC1CC1)C(=O)C(N)=O)C2(C)C` (mixture of isomers) had a Ki of 9 nM. It took 25 nM to reach the 90% level in data set [3] (EC90). In data set [2], the 50% cytotoxic concentration (CC50) was above 5000 nM.
Consider `CC(C)(C)[C@H](NC(=O)NC1(C(=O)OCc2ccco2)CCCCC1)C(=O)N1C[C@H]2[C@@H]([C@H]1C(=O)NC(CC1CC1)C(=O)C(N)=O)C2(C)C` (mixture of isomers), for which affinity in data set [1] was put at a Ki of 28 nM. In data set [3], this compound showed a concentration for an effect of 90% (EC90) of 30 nM. For the same compound, the CC50 in data set [2] is above 5000 nM.
In data set [1], `CC(C)[C@H](NC(=O)N[C@H](C(=O)N1C[C@H]2[C@@H]([C@H]1C(=O)NC(CC1CC1)C(=O)C(N)=O)C2(C)C)C(C)(C)C)C(=O)C1CCC1` (mixture of isomers) displayed a Ki of 20 nM. In addition, the 90% effect level in data set [3] (EC90) was put at 350 nM. Also, the half-maximal cytotoxic concentration (CC50) in data set [2] was above 5000 nM.
Turning to `CC(C)(C)[C@H](NC(=O)NC1(C(=O)c2ccccc2)CCCCC1)C(=O)N1C[C@H]2[C@@H]([C@H]1C(=O)NC(CC1CC1)C(=O)C(N)=O)C2(C)C` (mixture of isomers), the inhibitory constant (Ki) in data set [1] is 100 nM. In data set [3], this compound registered a concentration for an effect of 90% (EC90) of 2000 nM. Besides, in data set [2], the cytotoxic concentration (CC50) was above 5000 nM.
The corresponding values for `C=CCNC(=O)C(=O)C(CCCC)NC(=O)[C@@H]1[C@@H]2[C@H](CN1C(=O)[C@@H](NC(=O)N[C@H](C(=O)C1CC1)C1CCCCC1)C(C)(C)C)C2(C)C` (mixture of isomers) are 38 nM, 900 nM and above 5000 nM.
As for `CC(=O)[C@@H](NC(=O)N[C@H](C(=O)N1C[C@H]2[C@@H]([C@H]1C(=O)NC(CC1CC1)C(=O)C(N)=O)C2(C)C)C(C)(C)C)C(C)C` (mixture of isomers), the inhibition constant (Ki) in data set [1] was 14 nM. For the same compound, the 90% effect concentration (EC90) in data set [3] turned out to be 400 nM. Moreover, in data set [2], the CC50 was above 5000 nM.
`CC(C)(C)[C@H](NC(=O)NC1(C(=O)NS(=O)(=O)c2ccccc2)CCCCC1)C(=O)N1C[C@H]2[C@@H]([C@H]1C(=O)NC(CC1CC1)C(=O)C(N)=O)C2(C)C` (mixture of isomers) returned a Ki in data set [1] of 110 nM. In data set [3], the 90% effect level (EC90) was put at 5000 nM. For the same compound, the CC50 in data set [2] is above 5000 nM.
The like results for `CC(C)(C)[C@H](NC(=O)NC1(C(=O)NCc2ccccc2)CCCCC1)C(=O)N1C[C@H]2[C@@H]([C@H]1C(=O)NC(CC1CC1)C(=O)C(N)=O)C2(C)C` (mixture of isomers) were, in that order, 44 nM, 5000 nM and above 5000 nM.
`COC(=O)C1(NC(=O)N[C@H](C(=O)N2C[C@H]3[C@@H]([C@H]2C(=O)NC(CC2CC2)C(=O)C(N)=O)C3(C)C)C(C)(C)C)CCCCC1` (mixture of isomers) gave an inhibitory constant (Ki) in data set [1] of 30 nM. Besides, it took 200 nM to reach the 90% level in data set [3] (EC90). The cytotoxic concentration (CC50) in data set [2] was above 5000 nM.
The compound `CC1(NC(=O)N[C@H](C(=O)N2C[C@H]3[C@@H]([C@H]2C(=O)NC(CC2CC2)C(=O)C(N)=O)C3(C)C)C(C)(C)C)CCCCC1` (mixture of isomers) returned a Ki in data set [1] of 9 nM. Further, the EC90 in data set [3] came out at 200 nM. Further, the 50% cytotoxic concentration (CC50) in data set [2] is above 5000 nM.
With `CC(C)[C@H](NC(=O)N[C@H](C(=O)N1C[C@H]2[C@@H]([C@H]1C(=O)NC(CC1CC1)C(=O)C(N)=O)C2(C)C)C(C)(C)C)[C@H](O)c1ccccc1` (mixture of isomers), the affinity in data set [1], expressed as Ki, was 77 nM. Moreover, the CC50 in data set [2] was above 5000 nM.
`CC(C)[C@@](C)(NC(=O)N[C@H](C(=O)N1C[C@H]2[C@@H]([C@H]1C(=O)NC(CC1CC1)C(=O)C(N)=O)C2(C)C)C(C)(C)C)C(=O)OCc1ccccc1` (mixture of isomers) returned an inhibition constant (Ki) in data set [1] of 290 nM. The CC50 in data set [2] is above 5000 nM.
Take `CC(C)(C)[C@H](NC(=O)NC1(COC(=O)c2ccccc2)CCCCC1)C(=O)N1C[C@H]2[C@@H]([C@H]1C(=O)NC(CC1CC1)C(=O)C(N)=O)C2(C)C` (mixture of isomers): the Ki in data set [1] came to 120 nM. Moreover, it took 1000 nM to reach the 90% level in data set [3] (EC90). Besides, the half-maximal cytotoxic concentration (CC50) in data set [2] was above 5000 nM.
In turn, `CC(C)[C@H](NC(=O)N[C@H](C(=O)N1C[C@H]2[C@@H]([C@H]1C(=O)NC(CC1CC1)C(=O)C(N)=O)C2(C)C)C(C)(C)C)C(=O)O[C@H](C)c1ccccc1` (mixture of isomers) showed a Ki in data set [1] of 80 nM. It took 600 nM to reach the 90% level in data set [3] (EC90). In addition, in data set [2], the cytotoxic concentration (CC50) was above 5000 nM.
Compound `CC(C)(C)[C@H](NC(=O)N[C@H](C(=O)N1C[C@H]2[C@@H]([C@H]1C(=O)NC(CC1CC1)C(=O)C(N)=O)C2(C)C)C(C)(C)C)C(=O)OCc1ccccc1` (mixture of isomers) showed a Ki in data set [1] of 67 nM. In addition, the EC90 in data set [3] stood at 50 nM. Besides, the CC50 in data set [2] was above 5000 nM.
Turning to `CC(C)(C)[C@H](NC(=O)N[C@H](C(=O)OCc1ccccc1)C1CCCCC1)C(=O)N1C[C@H]2[C@@H]([C@H]1C(=O)NC(CC1CC1)C(=O)C(N)=O)C2(C)C` (mixture of isomers), in data set [1], affinity was put at a Ki of 10 nM. In addition, the 90% effect concentration (EC90) in data set [3] turned out to be 20 nM. For the same compound, the CC50 in data set [2] was above 5000 nM.
Take `CC(C)(C)[C@H](NC(=O)N[C@H](C(=O)OCc1ccccc1)C1CC1)C(=O)N1C[C@H]2[C@@H]([C@H]1C(=O)NC(CC1CC1)C(=O)C(N)=O)C2(C)C` (mixture of isomers): in data set [1], the Ki worked out at 10 nM. Further, the 90% effect concentration (EC90) in data set [3] came to 20 nM. Moreover, the CC50 in data set [2] is above 5000 nM.
Take `CC(C)[C@H](NC(=O)N[C@H](C(=O)N1C[C@H]2[C@@H]([C@H]1C(=O)NC(CC1CC1)C(=O)C(N)=O)C2(C)C)C(C)(C)C)C(=O)OCc1ccccc1` (mixture of isomers): the Ki in data set [1] was 13 nM. In data set [3], it took 35 nM to reach the 90% level (EC90). In data set [2], the CC50 is above 5000 nM.
For the compound `CO/N=C(\c1ccccc1)[C@@H](NC(=O)N[C@H](C(=O)N1C[C@H]2[C@@H]([C@H]1C(=O)NC(CC1CC1)C(=O)C(N)=O)C2(C)C)C(C)(C)C)C(C)C` (mixture of isomers), the Ki in data set [1] was found to be 50 nM. Also, the CC50 in data set [2] is above 5000 nM.
Turning to `CC(C)(C)[C@H](NC(=O)NC1(C(=O)O)CCCCC1)C(=O)N1C[C@H]2[C@@H]([C@H]1C(=O)NC(CC1CC1)C(=O)C(N)=O)C2(C)C` (mixture of isomers), the Ki in data set [1] stood at 9 nM. For the same compound, in data set [3], the EC90 came to 5000 nM. In addition, in data set [2], the CC50 was above 5000 nM.
For the compound `CC(C)[C@H](NC(=O)N[C@H](C(=O)N1C[C@H]2[C@@H]([C@H]1C(=O)NC(CC1CC1)C(=O)C(N)=O)C2(C)C)C(C)(C)C)C(=O)C1CCCCC1` (mixture of isomers), the affinity in data set [1], expressed as Ki, was 13 nM. The 90% effect concentration (EC90) in data set [3] amounted to 200 nM. Also, in data set [2], the half-maximal cytotoxic concentration (CC50) is above 5000 nM.
In data set [1], `C=C(c1ccccc1)[C@@H](NC(=O)N[C@H](C(=O)N1C[C@H]2[C@@H]([C@H]1C(=O)NC(CC1CC1)C(=O)C(N)=O)C2(C)C)C(C)(C)C)C(C)C` (mixture of isomers) showed an inhibitory constant (Ki) of 50 nM. The half-maximal cytotoxic concentration (CC50) in data set [2] was above 5000 nM.
